Assay results reported in paper PMC8865373 (Biochemistry, 2021).
Where a SMILES comes first, the peptide text is derived from it. Where no end group is shown, it is not given here. [ ]: non-standard residue; d: D form. pS = N[C@@H](COP(=O)(O)O)C(=O)O

Assays:
[1] = target: T1, TAZ2 domain of CBP (residues 1764–1855) (Mus musculus, UniProt P45481); experiment: Fluorescence anisotropy competition with Alexa594-labeled E7; type: binding; conditions: ratio of fluorescence anisotropy competition KDs
T1 sequence (P45481 1764-1855): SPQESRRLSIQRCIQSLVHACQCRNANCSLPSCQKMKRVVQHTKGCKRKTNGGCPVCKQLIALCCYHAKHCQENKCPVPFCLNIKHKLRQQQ
Outline: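 Tracer: Alexa Fluor 594-labelled E7(1–51) C24A/A50C (dye at position 50), 20 nM, in 20 mM Tris, 50 mM NaCl, 1 mM DTT, pH 7.0. It was pre-bound to 0.8 μM TAZ2 (>90% saturation). Unlabelled E7 peptides were titrated in and the anisotropy decrease read at 590/617 nm. Apparent KD came from a competition fit using the tracer KD from direct TAZ2 titration.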

TAZ2 = conditions: doubly-phosphorylated peptide; fluorescence anisotropy and NMR spectroscopy; cited from earlier work

Row | Compound | KD of CR2 relative to the preceding CR1 motif (stronger) [1] | binding affinity for TAZ2 (TAZ2)
1 | CC(C)C[C@H](NC(=O)[C@H](CCC(N)=O)NC(=O)[C@H](CCC(=O)O)NC(=O)[C@H](Cc1ccc(O)cc1)NC(=O)[C@H](CS)NC(=O)[C@H](Cc1ccc(O)cc1)NC(=O)[C@H](CC(C)C)NC(=O)[C@H](CC(=O)O)NC(=O)[C@@H](NC(=O)[C@@H](NC(=O)[C@@H](N)CCC(=O)O)[C@@H](C)O)[C@@H](C)O)C(=O)N[C@@H](CC(N)=O)C(=O)N[C@@H](CC(=O)O)C(=O)N[C@@H](CO)C(=O)N[C@@H](CO)C(=O)N[C@@H](CCC(=O)O)C(=O)N[C@@H](CCC(=O)O)C(=O)N[C@@H](CCC(=O)O)C(=O)N[C@@H](CC(=O)O)C(=O)N[C@@H](CCC(=O)O)C(=O)O [CR2(18–37)] (H-ETTDLYCYEQLNDSSEEEDE-OH) | seven-fold | –
2 | ppE7(1–51): doubly-phosphorylated (S31, S32) HPV16 E7(1–51) peptide (MHGDTPTLHEYMLDLQPETTDLYCYEQLND[pS][pS]EEEDEIDGPAGQAEPDRAH) | – | low nanomolar range
